Data: ChEMBL document CHEMBL4017523, “Computer-Aided Identification and Lead Optimization of Dual Murine Double Minute 2 and 4 Binders: Structure-Activity Relationship Studies and Pharmacological Activity” (J Med Chem, 2017)
The source made the active and inactive calls. The rule behind the calls is not given here.

Tests used:
U-87 MG [1] = experiment: Antiproliferative activity against human U87MG derived cancer stem cells after 7 days by MTS assay; format: functional, cell-based; conditions: U-87MG ATCC
Outline: (§1)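 Cancer stem cells isolated by culturing 2.5 × 10^6 tumor cells without serum in NSC medium for 7 days. Treated with test agent (100 nM–10 μM) for 7 days, drug-containing medium renewed every 3 days. Proliferation measured by MTS and expressed as percent of control (mean ± SEM, N = 3).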

SH-SY5Y [2] = experiment: Antiproliferative activity against human SH-SY5Y derived cancer stem cells after 7 days by MTS assay; format: functional, cell-based; outline: as §1
SH-SY5Y [3] = experiment: cells; conditions: Homo sapiens, 24 h, read-out: Activity
SH-SY5Y [4] = experiment: Antiproliferative activity against human SH-SY5Y cells at 1 nM to 100 uM after 72 hrs by neutral red dye-based assay; format: functional, cell-based
Outline: (§2)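 Cells exposed to DMSO control or test agent at 1 nM to 100 μM for 72 h. Drug medium replaced, then 0.33% neutral red solution added at 10% of medium volume for 2 h at 37 °C. After PBS rinse, dye extracted with 1% glacial acetic acid/50% ethanol in PBS with 10 min shaking. Absorbance read at 540 nm.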

U-87 MG [5] = experiment: Antiproliferative activity against human U87MG cells at 1 nM to 100 uM after 72 hrs by neutral red dye-based assay; format: functional, cell-based; conditions: U-87MG ATCC; outline: as §2
SH-SY5Y [6] = experiment: Antiproliferative activity against human SH-SY5Y cells after 24 hrs by MTS assay
[7] = molecular target: T1, Protein Mdm4 (Homo sapiens) (UniProt O15151); experiment: Inhibition of MDM4 in human SH-SY5Y cells assessed as accumulation of p53 at 1 uM after 24 hrs in presence of Nutlin-3 by Western blot analysis; format: cell-based
T1 sequence (whole entry): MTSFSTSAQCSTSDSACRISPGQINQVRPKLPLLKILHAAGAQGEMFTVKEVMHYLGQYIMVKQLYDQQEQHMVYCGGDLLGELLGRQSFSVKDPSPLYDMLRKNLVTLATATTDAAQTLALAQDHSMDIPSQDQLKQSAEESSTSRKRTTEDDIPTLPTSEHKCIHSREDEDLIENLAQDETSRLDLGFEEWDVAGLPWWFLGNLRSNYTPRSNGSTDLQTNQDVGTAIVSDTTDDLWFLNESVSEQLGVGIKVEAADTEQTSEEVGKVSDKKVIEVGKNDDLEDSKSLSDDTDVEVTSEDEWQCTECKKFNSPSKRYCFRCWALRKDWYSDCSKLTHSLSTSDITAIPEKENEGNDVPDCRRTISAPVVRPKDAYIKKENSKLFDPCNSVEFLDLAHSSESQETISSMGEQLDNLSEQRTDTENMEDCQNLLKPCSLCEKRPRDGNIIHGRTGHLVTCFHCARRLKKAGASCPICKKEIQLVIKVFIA
Outline: (§3)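 Cells treated 24 h with DMSO control or agents at 1 μM, alone or combined with 1 μM MDM2 inhibitor. Cells lysed in RIPA buffer and run on 8.5% SDS-PAGE. Blots probed overnight at 4 °C with anti-p53 (1:200), using GAPDH as loading control. Bands quantified by densitometry as percent OD versus control (mean ± SEM, N = 2).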

[8] = molecular target: E3 ubiquitin-protein ligase Mdm2 (Homo sapiens, UniProt Q00987); experiment: Inhibition of MDM2 in human U87MG cells assessed as reduction in MDM2 interaction with p53 after 10 mins by quantitative sandwich immune-enzymatic assay; format: cell-based
SH-SY5Y [9] = experiment: Antiproliferative activity against human SH-SY5Y cells at 1 uM after 24 hrs in presence of Nutlin-3 by MTS assay relative to control; format: functional
Outline: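 Cells were exposed to compound for 24 h, alone or with 1 μM MDM2 inhibitor. Drug medium was then replaced with fresh medium, and cells grew for a further 3 days before the MTS read-out. Values are % of control (100%), mean ± SEM, N=3. For SH-SY5Y, IC50 came from a sigmoid dose-response fit.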

U-87 MG [10] = experiment: Antiproliferative activity against human U87MG cells at 1 uM after 24 hrs by MTS assay; format: functional, cell-based; conditions: U-87MG ATCC
Outline: (§4)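 Cells treated for 24 h, either alone or combined with reference MDM2 inhibitor (1 μM) and/or MDM4 inhibitor (1 μM). Drug medium then swapped for fresh medium and growth continued before MTS read-out. Data given as percent of untreated control set to 100% (mean ± SEM, N = 3).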

[11] = molecular target: T1, Protein Mdm4 (Homo sapiens); experiment: Inhibition of MDM4 in human SH-SY5Y cells assessed as increase in PUMA mRNA levels at 1 uM after 24 hrs in presence of Nutlin-3 by RT-qPCR analysis; format: cell-based
Outline: (§5)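 Cells incubated 24 h with agents at 1 μM, alone or combined with MDM2 inhibitor. RNA extracted and MDM2, PUMA and p21 transcripts quantified by real-time RT-PCR. Results reported as fold change versus control (mean ± SEM, N = 3).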

[12] = molecular target: T1, Protein Mdm4 (Homo sapiens); experiment: Inhibition of MDM4 in human SH-SY5Y cells assessed as accumulation of p53 at 1 uM after 24 hrs by Western blot analysis; format: cell-based; outline: as §3
[13] = molecular target: T1, Protein Mdm4 (Homo sapiens); experiment: Inhibition of MDM4 in human SH-SY5Y cells assessed as increase in p21 mRNA levels at 1 uM after 24 hrs in presence of Nutlin-3 by RT-qPCR analysis; format: cell-based; outline: as §5
[14] = molecular target: T1, Protein Mdm4 (Homo sapiens); experiment: Inhibition of MDM4 in human SH-SY5Y cells assessed as increase in PUMA mRNA levels at 1 uM after 24 hrs by RT-qPCR analysis; format: cell-based; outline: as §5
Protein Mdm4 = molecular target: T2, Protein Mdm4 (Homo sapiens, UniProt O15151); experiment: Inhibition of MDM4 in human SH-SY5Y cells assessed as reduction in MDM4 interaction with p53 after 10 mins by quantitative sandwich immune-enzymatic assay; format: cell-based
T2 sequence (O15151 whole entry): T1 sequence (whole entry)

[15] = molecular target: T1, Protein Mdm4 (Homo sapiens); experiment: Inhibition of MDM4 in human SH-SY5Y cells assessed as increase in p21 mRNA levels at 1 uM after 24 hrs by RT-qPCR analysis; format: cell-based; outline: as §5
[16] = molecular target: T1, Protein Mdm4 (Homo sapiens); experiment: Inhibition of MDM4 in human SH-SY5Y cells assessed as increase in MDM2 mRNA levels at 1 uM after 24 hrs by RT-qPCR analysis; format: cell-based; outline: as §5
SH-SY5Y [17] = experiment: Antiproliferative activity against human SH-SY5Y cells at 1 uM after 24 hrs in presence of […] by MTS assay relative to control; format: functional; outline: as §4

Chain of E3 ubiquitin-protein ligase Mdm2 (Q00987 whole entry): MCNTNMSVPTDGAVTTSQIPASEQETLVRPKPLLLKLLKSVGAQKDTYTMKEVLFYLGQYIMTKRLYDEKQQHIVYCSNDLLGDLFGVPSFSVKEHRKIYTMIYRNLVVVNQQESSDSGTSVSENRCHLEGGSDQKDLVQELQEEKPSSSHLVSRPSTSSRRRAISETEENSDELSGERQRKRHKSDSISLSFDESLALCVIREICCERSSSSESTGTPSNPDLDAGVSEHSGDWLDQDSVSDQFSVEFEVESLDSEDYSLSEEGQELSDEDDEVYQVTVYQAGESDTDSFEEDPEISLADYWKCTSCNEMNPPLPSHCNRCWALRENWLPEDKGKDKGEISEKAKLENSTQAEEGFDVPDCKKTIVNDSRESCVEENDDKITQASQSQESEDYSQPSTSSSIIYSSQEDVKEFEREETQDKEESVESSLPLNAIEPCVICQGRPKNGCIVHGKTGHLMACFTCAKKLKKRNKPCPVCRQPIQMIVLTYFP

Compound	Activity (U-87 MG [1])	Activity (SH-SY5Y [2])	viability at 1 µM (SH-SY5Y [3])	Activity (SH-SY5Y [4])	Activity (U-87 MG [5])	IC50 (SH-SY5Y [6])	inhibition [7]	IC50 [8]	Activity (SH-SY5Y [9])	Activity (U-87 MG [10])	inhibition [11]	inhibition [12]	inhibition [13]	inhibition [14]	IC50 (Protein Mdm4)	inhibition [15]	inhibition [16]	Activity (SH-SY5Y [17])
O=C(CC(c1ccccc1)c1ccccc1)N[C@@H](Cc1ccc(OCCCNc2ccccn2)cc1)C(=O)O	Dose-dependent effect	Dose-dependent effect	62.4%	Active	Active	0.356 µM	–	–	–	–	–	–	–	–	–	–	–	–
CCOc1cc(/C=C2\C(=O)N(c3ccccc3)N=C2C)cc(Cl)c1OCC(=O)OC	–	–	–	–	–	–	Active	> 1 µM	47.1%	inactive	Active	Active	Active	inactive	0.847 µM	inactive	Active	–
COc1ccc(C2=N[C@H](c3ccc(Cl)cc3)[C@H](c3ccc(Cl)cc3)N2C(=O)N2CCNC(=O)C2)c(OC(C)C)c1	–	–	–	–	–	–	–	–	–	Active	–	–	–	–	–	–	–	47.1%
